Bioassay records: PubChem, The Scripps Research Institute Molecular Screening Center
PRMT1 FP inh = inhibitors of human PRMT1. Q99873. recombinant PRMT1, activity-based probe fluorescence polarization. inhibition, % at 2.79 µM. 370,000 compounds, 1.3% hits;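 active = inhibition above about 21% made by adding two undisclosed values, limit read from the data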
TCR CD3 inh = human TCR-CD3 binding inhibition; 360,000 compounds, 0.37% hits; TAMRA-labeled TCR probe fluorescence, biochemical; inhibition, % at 9.4 µM; in the data active = inhibition above about 19%;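 also: recombinant mutant TCR 2C K166C tagged with TAMRA read by polarization; 0% = receptor in buffer alone and 100% = receptor with positive control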
HTRA1 inhibitor = inhibitors of human serine peptidase HTRA1; Q92743; recombinant HTRA1, FP-rhodamine activity-based probe, fluorescence polarization; inhibition, % at 5.96 µM; 340,000 compounds, 0.5% hits; in the data active = inhibition above about 36%;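 also: 0% = enzyme with DMSO and 100% = wells lacking enzyme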
rCAG binder = r(CAG) repeat RNA binding. 370,000 compounds, 1.3% hits. AID 651821. inhibition, % at 3 µM. TO-PRO-1 dye displacement fluorescence;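 active = inhibition above the plate cutoff, the mean of all test compounds on that plate plus 3 SD, cut at about 35% in these data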;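 also: 0% = DMSO alone and 100% = 100 µM mitoxantrone as full dye displacement; higher means more dye released from RNA so lower well fluorescence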
ABHD4 inh = inhibits mouse alpha/beta hydrolase domain 4; Q8VD66; purified mABHD4, FP-Rh probe fluorescence polarization; inhibition, % at 8.92 µM; 370,000 compounds, 0.54% hits; AID 720543;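 active = inhibition exceeding the mean over every tested compound plus 3 SD, cut at about 30% in these data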;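 also: 0% = plate median of compound wells and 100% = S159A mutant with DMSO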
Target sequence (Q8VD66 whole entry, looked up, the tested form may be a part): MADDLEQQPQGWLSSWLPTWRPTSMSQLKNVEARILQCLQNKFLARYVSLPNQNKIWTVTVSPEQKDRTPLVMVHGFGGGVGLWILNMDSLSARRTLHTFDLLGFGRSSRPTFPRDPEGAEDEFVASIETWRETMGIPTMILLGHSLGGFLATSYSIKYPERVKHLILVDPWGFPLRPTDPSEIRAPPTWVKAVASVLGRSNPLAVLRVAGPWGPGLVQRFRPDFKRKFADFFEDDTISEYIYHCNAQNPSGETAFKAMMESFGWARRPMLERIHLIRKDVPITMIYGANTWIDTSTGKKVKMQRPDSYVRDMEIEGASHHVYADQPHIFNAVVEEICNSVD
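Assay system: mABHD4 protein; medium: HEPES pH 7.0, NaCl, Pluronic buffer; dosing: 8.92 µM, single dose; schedule: 45 min + 60 min at 25 °C; signal: FP readout, ex 525 nm / em 598 nm; read-out: normalized percent inhibition of probe labeling; repeats: single replicate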
SIAE inh = human SIAE inhibition, primary screen | inhibition, % at 9.66 µM | AID 1053197 | SIAE FP-Rh probe binding, fluorescence polarization | 370,000 compounds, 0.69% hits;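 active = inhibition above a cutoff: mean of compounds within the control limits plus 3 SD of those, cut at about 17% in these data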;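 also: 0% = plate median of compound wells and 100% = probe without SIAE protein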
HTRA1 conf = HTRA1 (human) inhibition, confirmation | inhibition, % at 5.96 µM | 1,600 compounds, 66% hits | shares compounds with HTRA1 inhibitor | recombinant HTRA1, FP-rhodamine activity-based probe, fluorescence polarization | AID 540248;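 active = mean inhibition over three repeats above a set limit taken from the earlier primary screen, cut at about 37% in these data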;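 also: 0% = HTRA1 with DMSO and 100% = wells lacking HTRA1; inhibitors block probe binding so polarization drops and inhibition rises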
* = called active by the depositor; / = not tested or not shown; ! = a repeat was not active. Hits are enriched below; roughly 3.5% of the tested compounds scored in any of these assays.

SMILES | PRMT1 FP inh | TCR CD3 inh | HTRA1 inhibitor | rCAG binder | ABHD4 inh | SIAE inh | HTRA1 conf
O=C(COC(=O)c1ccc([N+](=O)[O-])s1)Nc1ncc(C(F)(F)F)cc1Cl | 9 | 8 | 38* | 13 | 3 | -1 | 63*
CCc1cc(=O)oc2cc(C)cc(OC(=O)c3ccco3)c12 | 2 | -6 | 48* | -5 | 1 | -3 | 26
COc1cc(/C=N/Nc2ccc(Cl)c(C(=O)O)c2)ccc1OC(=O)c1ccc(F)cc1 | 5 | 0 | -2 | 9 | 6 | 11 | /
O=C(CSC1=NCCS1)Nc1ccnc2ccccc12 | 23* | 5 | -1 | 3 | -5 | 7 | /
CCN1CCN(C2=C(NS(=O)(=O)c3ccccc3)C(=O)c3ccccc3C2=O)CC1 | 7 | 3 | 4 | 0 | 7 | 11 | /
O=C(CN1CCN(S(=O)(=O)c2ccc(Cl)cc2)CC1)c1ccc(O)c(O)c1 | / | / | 43* | / | / | / | 44*
COc1ccc2sc(-c3ccc(N(C)C)cc3)c(C#Cc3cncn3C)c2c1 | 5 | -3 | 48* | 15 | 18 | 12 | 24
Oc1ccccc1C=NNC(=S)Nc1ccc(F)cc1 | -6 | 12 | 45* | 10 | 9 | 6 | 46*
Cc1cc(C)c(O)c(CN(C)Cc2cc(Cl)cc(Cl)c2O)c1 | 2 | -10 | 62* | 10 | 5 | 9 | 55*
CCOc1ccc(-n2c(SCC(=O)Nc3ccccc3-c3ccccc3)nnc2-c2cccs2)cc1 | -1 | / | / | 8 | -10 | -4 | /
O=C(CSc1ccc(Br)cc1)NCC1(N2CCCCC2)CCCCC1 | -1 | 7 | -3 | -4 | -4 | 1 | /
O=C1CCCC2=C1C(c1ccc(O)c(O)c1)Nc1ccc3ncccc3c12 (stereo not drawn) | 34* | 12 | 40* | 9 | 10 | -10 | 67*
CCN(CC)C(=O)O[C@H]1CC[C@@]23CCCN2C(=O)CCC[C@H]3C1 | -1 | / | / | / | 6 | 2 | /
CC(=O)NC(c1cccs1)c1cc([N+](=O)[O-])c2cccnc2c1O (stereo not drawn) | 4 | -6 | 30 | 18 | 21 | 5 | /
O=C(Cc1ccc(F)cc1)N/N=C/c1ccc(-c2ccc(Cl)c(C(=O)O)c2)o1 | 1 | 1 | -7 | 2 | 7 | 3 | /
COc1ccc(N2CCN(C(=O)c3ccccc3F)CC2)c([N+](=O)[O-])c1 | -4 | 3 | 7 | -5 | -2 | -2 | /
S=c1[nH]c(-c2ccccc2)cn1/N=C/c1cccc2ccccc12 | 15 | 2 | -33 | 11 | 3 | 5 | /
Cc1ccc(CSc2nnc(-c3cc(-c4ccc(C)cc4)n[nH]3)n2N)cc1 | 2 | / | / | 7 | -2 | 2 | /
C=CCN1CCc2c(cc(O)c(O)c2Br)[C@@H](c2ccccc2)C1 | 3 | 6 | 51* | 9 | 15 | -3 | 68*
Cc1cc(C)c2c(c1)NC(C(=O)O)C1CC=CC21 (stereo not drawn) | 32* | 29* | 74* | 58* | 56* | 20* | 70*
Oc1ccccc1NCC(O)Cn1ccc2ccccc21 (stereo not drawn) | 8 | 0 | 54* | 13 | 27 | 10 | 21
CN(Cc1ccccc1)C(=O)OCc1cn(Cc2cccc(F)c2F)nn1 | -5 | / | / | -1 | 0 | 0 | /
CN1C[C@H](C(=O)N[C@]2(C)O[C@@]3(O)[C@@H]4CCCN4C(=O)[C@H](Cc4ccccc4)N3C2=O)CC2c3cccc4[nH]cc(c34)C[C@H]21 (stereo partly drawn) | 11 | 5 | 7 | 4 | 5 | 21*! | /
CCCCCCCCN1C(=O)[C@@H](CC(=O)NCCCOC)C[C@@]2(C(=O)OC)C1=C[C@H](C(C)C)O[C@@H]2C1CC1 | -4 | / | / | 0 | 0 | 7 | /
O=C(Oc1ccc(Cl)c2cccnc12)c1ccco1 | 2 | 0 | 72* | 1 | 0 | 1 | 76*
SMILES | PRMT1 FP inh | TCR CD3 inh | HTRA1 inhibitor | rCAG binder | ABHD4 inh | SIAE inh | HTRA1 conf
CC(=O)C(C(C)=O)c1c(Cl)c(O)c(O)c2c(C(=O)c3ccccc3)coc12 | 79* | -2 | 65* | 9 | 43* | -1 | 82*
Cc1ccc(NC(=O)CSCc2ccco2)cc1 | 6 | -3 | -2 | 0 | 3 | -5 | /
O=C1CN(c2ccccc2F)C(=O)CN1c1ccccc1F | -1 | -1 | 4 | -1 | 9 | 2 | /
Cc1cc(N2CCN(C(=O)Oc3ccc(-c4ccccc4)cc3)CC2)c2ccccc2n1 | 2 | / | / | 8 | -2 | 1 | /
O=C(O)c1cccc(Cn2c(Cl)c(/C=N/NC(=O)c3cc4ccccc4cc3O)sc2=O)c1 | 8 | 12 | 50* | 77* | -36 | -32 | 55*
CN1C(=O)c2cc(NC(=O)C3CCCCC3)ccc2OC[C@H]2O[C@@H](CC(=O)NC3CCCC3)CC[C@H]21 | -4 | / | / | 5 | 3 | -5 | /
COC(=O)[C@H]1C[C@@]2(n3ccc4ccccc43)c3ccccc3N[C@H]2N1 | 4 | / | / | 9 | 11 | 3 | /
c1ccc(-c2nc3cc4ccccc4cc3[nH]2)nc1 | -2 | -1 | 55* | 4 | 7 | 15 | 60*
